The record followed here is ChEMBL document CHEMBL4118152, “Discovery of Potent and Selective Periphery-Restricted Quinazoline Inhibitors of the Cyclic Nucleotide Phosphodiesterase PDE1” (J Med Chem, 2018).

pIC50: −log10 of the molar value. Calls of active or inactive are those of the source. The calls are words filed in the database; no cut-off is given here.

As usually defined, the inhibition is the relative decrease from the control value, in per cent. Broadly, the pIC50 is the IC50 on a negative log10 scale, so that one unit is a factor of ten.

Test [1] concerns the target T1, cGMP-specific 3',5'-cyclic phosphodiesterase (Homo sapiens, UniProt O76074). The test is described as follows: Inhibition of recombinant human PDE5 expressed in HEK293 cells using 3',5'-[3H]cGMP as substrate at 1 uM. The procedure, abridged:
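Recombinant enzymes were tested at 1.0 µM inhibitor with cAMP or cGMP substrate at 0.1 µM. Read-out is hydrolytic activity relative to control.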

The target in test [2] is T1, cGMP-specific 3',5'-cyclic phosphodiesterase. The test is described as follows: Inhibition of PDE5A in soluble protein extracts of human myocardium using 3',5'-[3H]cAMP as substrate at 1 uM relative to control.
Test [3] addresses T2, Dual specificity calcium/calmodulin-dependent 3',5'-cyclic nucleotide phosphodiesterase 1C (Homo sapiens, UniProt Q14123). The test is described as follows: Inhibition of recombinant C-terminal FLAG tagged human PDE1C expressed in HEK293 cells using 3',5'-[3H]cAMP as substrate.
The target in test [4] is Dual specificity calcium/calmodulin-dependent 3',5'-cyclic nucleotide phosphodiesterase 1A (Homo sapiens, UniProt P54750). The experiment in a line: Inhibition of full length recombinant human PDE1A using 3',5'-[3H]cAMP as substrate after 30 mins by scintillation proximity assay. The procedure, abridged:
(§1)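 Human recombinant enzymes; substrate held below 1/3 of Km. IC50 reported as mean ± SEM of at least 3 determinations.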

Test [5] deals with T3, cGMP-inhibited 3',5'-cyclic phosphodiesterase 3A (Homo sapiens, UniProt Q14432). The test is described as follows: Inhibition of PDE3A in soluble protein extracts of human myocardium using 3',5'-[3H]cGMP as substrate at 1 uM relative to control.
T3 sequence (Q14432 whole entry): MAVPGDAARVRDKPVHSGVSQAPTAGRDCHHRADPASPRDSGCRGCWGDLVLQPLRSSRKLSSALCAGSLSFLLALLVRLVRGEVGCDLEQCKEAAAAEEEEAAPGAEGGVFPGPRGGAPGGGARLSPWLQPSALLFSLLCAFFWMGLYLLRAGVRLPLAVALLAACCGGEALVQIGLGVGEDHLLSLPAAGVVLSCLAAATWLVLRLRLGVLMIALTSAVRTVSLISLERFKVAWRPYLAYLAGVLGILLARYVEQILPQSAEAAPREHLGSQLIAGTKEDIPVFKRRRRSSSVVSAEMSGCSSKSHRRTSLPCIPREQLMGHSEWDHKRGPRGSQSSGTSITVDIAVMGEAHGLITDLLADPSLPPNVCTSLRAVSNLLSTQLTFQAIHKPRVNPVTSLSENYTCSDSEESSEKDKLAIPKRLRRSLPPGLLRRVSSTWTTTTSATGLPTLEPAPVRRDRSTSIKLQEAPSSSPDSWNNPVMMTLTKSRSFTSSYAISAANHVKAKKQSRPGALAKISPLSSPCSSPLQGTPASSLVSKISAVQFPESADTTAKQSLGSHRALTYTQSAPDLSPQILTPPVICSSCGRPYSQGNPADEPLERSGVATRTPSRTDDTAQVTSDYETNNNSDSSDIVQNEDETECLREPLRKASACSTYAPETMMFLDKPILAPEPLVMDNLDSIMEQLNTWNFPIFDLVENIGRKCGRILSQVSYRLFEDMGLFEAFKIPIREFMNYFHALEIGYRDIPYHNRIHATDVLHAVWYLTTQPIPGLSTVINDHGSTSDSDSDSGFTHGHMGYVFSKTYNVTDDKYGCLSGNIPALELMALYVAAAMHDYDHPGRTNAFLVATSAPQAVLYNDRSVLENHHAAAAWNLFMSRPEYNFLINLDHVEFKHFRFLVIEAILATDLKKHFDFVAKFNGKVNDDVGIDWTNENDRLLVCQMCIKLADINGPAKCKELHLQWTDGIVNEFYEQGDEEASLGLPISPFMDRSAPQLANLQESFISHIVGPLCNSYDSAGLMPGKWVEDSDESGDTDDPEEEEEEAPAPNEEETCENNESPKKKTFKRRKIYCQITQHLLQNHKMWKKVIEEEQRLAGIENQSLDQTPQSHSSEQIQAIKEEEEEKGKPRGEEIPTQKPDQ
Test [6] addresses T1, cGMP-specific 3',5'-cyclic phosphodiesterase. The experiment in a line: Inhibition of PDE5A in soluble protein extracts of human myocardium assessed as Ca2+/calmodulin stimulated substrate hydrolysis using 3',5'-[3H]cGMP as substrate relative to control. The settings on record: concentration not given here. The procedure, abridged: (§2)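 Soluble protein extracts from human left ventricle, test agent 1.0 µM, [3H]cAMP or [3H]cGMP substrate at 0.1 µM. Total activity was measured with CaCl2 plus exogenous calmodulin, and a parallel reaction was run with the Ca2+ chelator EGTA. Ca2+/calmodulin-dependent activity is total minus the EGTA activity; inhibition is given relative to control.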

In test [7] the target is T3, cGMP-inhibited 3',5'-cyclic phosphodiesterase 3A. The test is described as follows: Inhibition of recombinant human PDE3A expressed in HEK293 cells using 3',5'-[3H]cAMP as substrate. Put shortly: (§3)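 Recombinant enzymes were assayed for hydrolysis of cAMP or cGMP, with substrate at 0.1 µM. The inhibitor was tested at 1.0 µM.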
Test [8] has the same target. The test is described as follows: Inhibition of PDE3A in soluble protein extracts of human myocardium assessed as Ca2+/calmodulin stimulated substrate hydrolysis using 3',5'-[3H]cAMP as substrate relative to control. The settings on record: concentration not given here. Put shortly:
as §2

Another test deals with HEK293. The experiment in a line: Inhibition of recombinant human PDE3 expressed in HEK293 cells using 3',5'-[3H]cAMP as substrate at 1 uM. Put shortly:
as §3

For test [9], the target named is T2, Dual specificity calcium/calmodulin-dependent 3',5'-cyclic nucleotide phosphodiesterase 1C. The experiment in a line: Inhibition of full length recombinant human PDE1C using 3',5'-[3H]cAMP as substrate after 30 mins by scintillation proximity assay. Put shortly: as §1
Background: In a scintillation proximity assay essentially only radioactivity close to the scintillant gives light.

Test [10] deals with Dual specificity calcium/calmodulin-dependent 3',5'-cyclic nucleotide phosphodiesterase 1B (Homo sapiens, UniProt Q01064). The test is described as follows: Inhibition of full length recombinant human PDE1B1 using 3',5'-[3H]cAMP as substrate after 30 mins by scintillation proximity assay. Put shortly:
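Enzymes were human except PDE6A, which was bovine. Each was assayed with cAMP or cGMP substrate, as appropriate to the enzyme, at concentrations below 1/3 of Km. IC50 values are mean ± SEM from n = 3 or more.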

Test [11] addresses T1, cGMP-specific 3',5'-cyclic phosphodiesterase. The test is described as follows: Inhibition of PDE5A in soluble protein extracts of human myocardium using 3',5'-[3H]cGMP as substrate at 1 uM relative to control.
The target in test [12] is T3, cGMP-inhibited 3',5'-cyclic phosphodiesterase 3A. The test is described as follows: Inhibition of PDE3A in soluble protein extracts of human myocardium assessed as Ca2+/calmodulin stimulated substrate hydrolysis using 3',5'-[3H]cGMP as substrate relative to control. To be noted: concentration not given here. Put shortly: as §2
Test [13] shares this target. The experiment in a line: Inhibition of recombinant human PDE3A expressed in HEK293 cells using 3',5'-[3H]cGMP as substrate. The procedure, abridged: as §3
Test [14] has as its target T1, cGMP-specific 3',5'-cyclic phosphodiesterase. The experiment in a line: Inhibition of PDE5A in soluble protein extracts of human myocardium assessed as Ca2+/calmodulin stimulated substrate hydrolysis using 3',5'-[3H]cAMP as substrate relative to control. To be noted: concentration not given here. The procedure, abridged: as §2
Test [15] concerns the target T3, cGMP-inhibited 3',5'-cyclic phosphodiesterase 3A. The test is described as follows: Inhibition of PDE3A in soluble protein extracts of human myocardium using 3',5'-[3H]cAMP as substrate at 1 uM relative to control.
The target of test [16] is T2, Dual specificity calcium/calmodulin-dependent 3',5'-cyclic nucleotide phosphodiesterase 1C. The experiment in a line: Inhibition of recombinant C-terminal FLAG tagged human PDE1C expressed in HEK293 cells using 3',5'-[3H]cGMP as substrate.
Test [17] has as its target T1, cGMP-specific 3',5'-cyclic phosphodiesterase. The test is described as follows: Inhibition of recombinant human PDE5A expressed in HEK293 cells using 3',5'-[3H]cGMP as substrate. The procedure, abridged: as §3

Chain of Dual specificity calcium/calmodulin-dependent 3',5'-cyclic nucleotide phosphodiesterase 1B (Q01064 whole entry): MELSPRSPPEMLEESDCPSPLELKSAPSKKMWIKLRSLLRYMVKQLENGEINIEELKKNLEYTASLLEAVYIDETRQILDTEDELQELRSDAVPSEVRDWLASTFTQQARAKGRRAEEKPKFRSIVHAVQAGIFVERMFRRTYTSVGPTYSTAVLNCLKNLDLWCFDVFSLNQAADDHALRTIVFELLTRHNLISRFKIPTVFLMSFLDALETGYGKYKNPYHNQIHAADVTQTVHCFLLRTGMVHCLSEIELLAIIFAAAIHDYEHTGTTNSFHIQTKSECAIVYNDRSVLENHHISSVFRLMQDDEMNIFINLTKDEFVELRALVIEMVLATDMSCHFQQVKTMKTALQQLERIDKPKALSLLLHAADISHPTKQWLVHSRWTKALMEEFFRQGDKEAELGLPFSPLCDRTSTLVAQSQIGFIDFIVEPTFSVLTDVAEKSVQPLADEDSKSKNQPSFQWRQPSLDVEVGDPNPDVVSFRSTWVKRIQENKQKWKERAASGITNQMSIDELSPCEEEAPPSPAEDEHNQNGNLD
T2 sequence (Q14123 whole entry): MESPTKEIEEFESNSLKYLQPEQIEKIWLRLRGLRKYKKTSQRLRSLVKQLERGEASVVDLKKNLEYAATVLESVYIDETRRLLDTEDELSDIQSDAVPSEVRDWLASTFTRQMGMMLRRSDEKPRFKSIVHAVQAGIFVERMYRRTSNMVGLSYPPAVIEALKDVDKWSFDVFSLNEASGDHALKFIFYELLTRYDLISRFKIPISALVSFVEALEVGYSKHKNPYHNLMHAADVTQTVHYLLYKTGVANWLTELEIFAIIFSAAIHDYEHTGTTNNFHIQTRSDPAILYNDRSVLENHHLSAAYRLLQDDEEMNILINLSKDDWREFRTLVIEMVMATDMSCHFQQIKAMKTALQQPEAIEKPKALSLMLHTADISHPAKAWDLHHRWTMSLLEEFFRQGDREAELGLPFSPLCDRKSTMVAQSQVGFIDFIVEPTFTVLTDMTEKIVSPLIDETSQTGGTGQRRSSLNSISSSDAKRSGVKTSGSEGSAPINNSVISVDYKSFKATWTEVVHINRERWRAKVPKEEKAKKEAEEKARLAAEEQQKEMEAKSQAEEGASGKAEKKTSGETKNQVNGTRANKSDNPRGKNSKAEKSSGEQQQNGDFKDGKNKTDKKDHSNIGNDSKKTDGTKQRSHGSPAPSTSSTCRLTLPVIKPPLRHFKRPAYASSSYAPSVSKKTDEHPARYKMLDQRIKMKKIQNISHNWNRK
Chain of Dual specificity calcium/calmodulin-dependent 3',5'-cyclic nucleotide phosphodiesterase 1A (P54750 whole entry): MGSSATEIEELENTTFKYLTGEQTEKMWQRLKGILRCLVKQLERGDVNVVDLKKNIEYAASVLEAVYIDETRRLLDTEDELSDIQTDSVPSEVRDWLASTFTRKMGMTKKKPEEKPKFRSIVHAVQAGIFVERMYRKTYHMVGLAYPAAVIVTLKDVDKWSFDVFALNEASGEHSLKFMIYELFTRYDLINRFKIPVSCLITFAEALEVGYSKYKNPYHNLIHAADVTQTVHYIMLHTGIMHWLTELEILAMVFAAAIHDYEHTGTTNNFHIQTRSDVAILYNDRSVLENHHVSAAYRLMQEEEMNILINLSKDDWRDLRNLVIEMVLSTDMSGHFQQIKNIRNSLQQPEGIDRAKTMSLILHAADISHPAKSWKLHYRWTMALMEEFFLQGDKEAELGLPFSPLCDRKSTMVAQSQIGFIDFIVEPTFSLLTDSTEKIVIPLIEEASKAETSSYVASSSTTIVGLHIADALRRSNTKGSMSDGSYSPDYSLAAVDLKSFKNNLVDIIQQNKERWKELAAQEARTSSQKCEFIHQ

As for `COc1ccc2c(NC(C)Cc3cc(C)[nH]n3)ncnc2c1OC` (racemic), the inhibition entry (in [1]; in the test with HEK293) was “Active” in each case. Besides, the inhibition worked out at 76% in test [2]; 80% in [5]; 90% in test [6]; 90% in [8]; 80% in test [11]; 90% in test [12]. The inhibition turned out to be 90% in [14] and 76% in test [15]. Besides, the pIC50 in test [3] was 7.25; in [4], 6.93; in test [7], 4.00; in test [9], 7.08; in test [10] it was 7.68; in test [13], 3.43. In addition, the pIC50 in [16] was 6.96; in test [17] it was 4.52.
On to `CCC(CC)Nc1ncnc2c(OC)c(OC)c(OC)cc12`, for which, in test [10], the pIC50 is 7.46.
The same measure, in the same setting: the value for `COc1cc2c(NC(C)Cc3cc(C)n[nH]3)ncnc2c(OC)c1OC` (racemic) was 7.57.
As for `COc1ccc2c(N[C@H](C)Cc3cc(C)[nH]n3)ncnc2c1OC`, the pIC50 was 6.11 in test [4], 6.24 in test [9] and 6.22 in test [10].
`COc1ccc2c([C@H]3CCc4ccc(Cl)cc43)ncnc2c1OC`: the pIC50 in [10] was 8.35.
`COc1cc2ncnc(NC(C)Cc3cc(C)n[nH]3)c2cc1OC` (racemic): the pIC50 in [10] was 7.28.
